In the library only some 12% were active in any assay of this set; here they are far more common.
Wee1 degr inh: Wee1 degradation inhibitors, primary screen, cell-based, HeLa, Wee1K328M-luciferase, luminescence | HeLa Luc-Wee1K328M stability; 100% = proteasome inhibitor MG132 effect | reporter increase, % at 5 µM | Wee1-like protein kinase (Homo sapiens), P30291 | 220,000 compounds, 1.2% hits;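 active means activation above the mean of all tested compounds plus 3 SD, set per screening run, cut at about 8.8% in these data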;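 further: cells exposed to compound for 20 h before luminescence read; 0% = DMSO alone and 100% = MG132 at 30 µM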
Target sequence (P30291 whole entry K328M): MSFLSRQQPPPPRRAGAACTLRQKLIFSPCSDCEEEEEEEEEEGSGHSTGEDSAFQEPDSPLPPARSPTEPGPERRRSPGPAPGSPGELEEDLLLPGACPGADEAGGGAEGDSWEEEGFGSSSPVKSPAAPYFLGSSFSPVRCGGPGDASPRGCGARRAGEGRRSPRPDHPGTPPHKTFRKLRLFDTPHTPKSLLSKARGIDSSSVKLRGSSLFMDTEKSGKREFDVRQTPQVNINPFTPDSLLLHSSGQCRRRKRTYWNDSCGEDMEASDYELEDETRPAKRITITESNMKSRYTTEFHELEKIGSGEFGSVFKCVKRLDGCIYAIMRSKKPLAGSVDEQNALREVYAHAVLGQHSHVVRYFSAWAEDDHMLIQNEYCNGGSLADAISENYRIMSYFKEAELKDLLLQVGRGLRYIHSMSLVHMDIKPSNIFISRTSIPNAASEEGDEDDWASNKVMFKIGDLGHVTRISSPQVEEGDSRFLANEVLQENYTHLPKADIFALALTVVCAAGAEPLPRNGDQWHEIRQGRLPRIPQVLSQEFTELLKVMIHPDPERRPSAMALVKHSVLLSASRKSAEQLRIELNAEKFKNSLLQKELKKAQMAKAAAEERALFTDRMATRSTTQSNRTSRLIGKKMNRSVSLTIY
Arbovirus inh: antivirals against arbovirus infection, primary screen, cell-based, full library, 10K replicate subset. arbovirus infection cell-based antiviral screen. inhibition, % at 10 µM. 200,000 compounds, 0.37% hits; in the data active means inhibition above about 30%
Lmaj promast: Leishmania major promastigote growth inhibition, primary screen; inhibition, % at 10 µM; 200,000 compounds, 9% hits; AID 1063, 2008; Leishmania major promastigotes, resazurin fluorescence viability;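 further: promastigotes grown with compound for 44 hours at 28 °C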
PKD1 inh: inhibitors of human PKD1 kinase, biochemical, fluorescence polarization; Serine/threonine-protein kinase D1 (Homo sapiens), Q15139; PKD1 kinase fluorescence polarization assay; inhibition, % (concentration not given with the values); 200,000 compounds, 0.056% hits; AID 797, 2007
CHOP inh: inhibitors of CHOP promoter induction, primary screen, cell-based, unfolded protein response, luciferase reporter | CHO-K1 CHOP-promoter luciferase, tunicamycin-induced, 15-18 h | inhibition, % at 10 µM | 220,000 compounds, 3.8% hits | AID 2732, 2010;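 active means compounds that reduced the stress-induced luciferase reporter signal by more than about 70% of percent inhibition, limit read from the data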;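 further: 0% = tunicamycin plus vehicle and 100% = wells without tunicamycin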
Rad51 HR inh: human RAD51 strand exchange inhibitors, primary screen, biochemical, fluorescence; hRad51 DNA strand exchange, fluorescence dequenching; inhibition, % at 10 µM; 200,000 compounds, 0.085% hits; DNA repair protein RAD51 homolog 1 (Homo sapiens), Q06609;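 active means inhibition above 40% at the single screening dose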;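 further: 0% = DMSO control wells and 100% = blanks with heterologous ssDNA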
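Test system – preformed human Rad51 ssDNA filaments · Reagent – Donor/quencher-labelled 47-bp dsDNA substrate · Incubation – 37 °C 15-min filament assembly, 30-min compound preincubation, 15-min exchange · Signal – FRET fluorescence dequenching, excitation 485 nm, emission 520 nm · Read-out – percent inhibition from fluorescence, normalised to plate control and blank means · Benchmarks – plate control and blank wells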
Starred values were filed as active, the others as inactive; i = inactive; · = no result shown. Unless noted, no stated cut-off is given here; in the data, active means inhibition above about 50%; inactive means the rest.

SMILES | Wee1 degr inh | Arbovirus inh | Lmaj promast | PKD1 inh | CHOP inh | Rad51 HR inh
CC1CN(c2nnc(NC(=O)c3ccccc3)s2)CC(C)O1 (configuration not stated) | 2 | 11 | -10 | -5 | -9 | 6
CCCCNC(=O)/C(C#N)=C/c1ccc(F)cc1F | 3 | -5 | 14 | -5 | -13 | ·
CC1(C)CC(NC(=O)c2ccccn2)CC(C)(C)N1O | 0 | 1 | -1 | 2 | -1 | 4
CCC1CCCCN1C(=O)CSc1nc2ccsc2c(=O)n1Cc1ccccc1 (configuration not stated) | -2 | -14 | 58* | -2 | 8 | -4
CNc1ncnc2c1ncn2[C@H]1C[C@H](OP(=O)(O)O)[C@@H](COP(=O)(O)O)O1 | · | · | · | · | -8 | ·
COc1ccc(CNc2nc(S(=O)(=O)c3ccccc3)c(Cl)s2)cc1OC | 1 | 14 | 0 | 0 | 27 | ·
CCC(=O)OCCNc1cc(Sc2nc3ccccc3s2)c2nonc2c1[N+](=O)[O-] | -1 | -46 | 44 | -1 | 113* | -7
CC(C)CN=Cc1c(O)c([N+](=O)[O-])cc2oc3c(c12)CCCC3 | 2 | 3 | -8 | -5 | 84* | -1
CCN(C(=O)COc1cc(=O)n(C)c2ccccc12)c1cccc(Cl)c1 | -1 | 7 | 62* | -6 | -2 | -2
Cc1ccc(C(=O)n2nc(C#N)c(C#N)c2N)cc1 | 4 | · | · | · | -5 | -2
N#Cc1c(NC(=O)C2CC=CCC2C(=O)O)sc2c1CCCCCC2 (configuration not stated) | -3 | 8 | -10 | -6 | -25 | 9
Cc1ccc(-c2cc(C(=O)O)c3cc(Br)ccc3n2)o1 | 9.0* | 12 | -3 | -3 | 16 | ·
Cc1ccc2cc(C(c3nnnn3Cc3ccccc3)N3CCc4ccccc43)c(=O)[nH]c2c1 (configuration not stated) | -2 | -3 | 42 | 5 | -14 | -7
COc1cc(C(=O)c2ccccc2)c(OC)cc1C(=O)Nc1ccc(O)cc1 | -4 | -12 | 1 | -4 | 14 | 3
N/C(=N\OC(=O)c1ccccc1)c1ccccn1 | -2 | -7 | -5 | -3 | 86* | -2
O=C(Nc1ccc(N2CCN(C(=O)c3ccccc3)CC2)cc1)c1cc2ccccc2o1 | 0 | -10 | -7 | 3 | 55 | -7
O=C1C=C(NCc2ccc3c(c2)OCO3)CC(c2ccccc2)C1 (configuration not stated) | -4 | -19 | -4 | -5 | 33 | 5
O=C(COc1ccc(S(=O)(=O)Nc2ccccc2)cc1)NCc1ccncc1 | -1 | 2 | 9 | -3 | 6 | -36
Cc1cc(=O)[nH]c(-n2nc(C)c(Oc3ccccc3O)c2C)n1 | -3 | -13 | 5 | -18 | -4 | -6
C[C@H](NC(N)=O)C(=O)Nc1ccc2c(c1)OCO2 | 0 | · | · | · | -19 | 5
COc1ccc2c(c1)C(C)=CC(C)(C)N2S(=O)(=O)c1ccc(Br)cc1 | 0 | -20 | 95* | 0 | -85 | -6
CCCOc1ccc2cc(-c3ccccn3)c(=O)oc2c1 | -4 | 1 | -3 | -14 | 71* | 4
Cc1ccc(S(=O)(=O)CCN2CCC(n3cccc3)CC2)cc1 | 1 | · | · | · | 19 | 24
CN(CCOc1ccccc1)S(=O)(=O)c1ccc2oc3ccccc3c2c1 | -3 | 17 | 55* | 6 | 35 | ·
O=c1c2ccccc2n(CC(O)CN2CCCCC2)c2ccccc12 (configuration not stated) | 2 | · | · | · | 2 | 20
O=C(CCl)N=c1sccn1Cc1ccc(Cl)cc1Cl | -1 | -30 | 86* | -7 | -212 | -5
